Assay results reported in ChEMBL document CHEMBL1649256, “Comparison of assessment of oxygen consumption, Etest, and CLSI M38-A2 broth microdilution methods for evaluation of the susceptibility of Aspergillus fumigatus to posaconazole” (2009).
≈ marks a conversion by molar mass, not a printed value.

What was measured:
Type in all cases: functional
Aspergillus fumigatus [1] = experiment: Antimicrobial activity against Aspergillus fumigatus isolate 45 after 48 hrs by Etest; conditions: isolate 45, 48 h
Aspergillus fumigatus [2] = experiment: Antimicrobial activity against Aspergillus fumigatus isolate 7 by oxygen consumption method
Aspergillus fumigatus [3] = experiment: Antimicrobial activity against Aspergillus fumigatus isolate 3 after 24 hrs by Etest; conditions: isolate 3, 24 h
Outline: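 Etest strips on RPMI 1640 agar with 2% glucose, pH 7.0, run per manufacturer's instructions. Incubated at 35°C; MIC read at 24 h.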

Aspergillus fumigatus [4] = experiment: Antimicrobial activity against Aspergillus fumigatus isolate 29 by CLSI M38-A2 broth microdilution method
Outline: (§1)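 Reference broth microdilution per CLSI M38-A2. MIC read as absence of visible growth at 48 h. C. parapsilosis ATCC 22019 and C. krusei ATCC 6258 QC strains run in each test session.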

Aspergillus fumigatus [5] = experiment: Antimicrobial activity against Aspergillus fumigatus isolate 10 by oxygen consumption method
Outline: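 Conidial suspension in RPMI 1640 broth with posaconazole at 0.25 and 2 μg/ml. Tubes agitated 12 h at 37°C in a biological oxygen monitor. Available oxygen was monitored continuously, and the MIC was assigned from the oxygen quantification.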

Aspergillus fumigatus [6] = experiment: Antimicrobial activity against Aspergillus fumigatus isolate 37 by CLSI M38-A2 broth microdilution method
Outline: (§2)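 CLSI M38-A2 broth microdilution with posaconazole. MIC taken as the lowest concentration with no visible growth at 48 h. C. parapsilosis ATCC 22019 and C. krusei ATCC 6258 were included as QC strains in every run.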

Aspergillus fumigatus [7] = experiment: Antimicrobial activity against Aspergillus fumigatus isolate 3 by CLSI M38-A2 broth microdilution method; outline: as §1
Aspergillus fumigatus [8] = experiment: Antimicrobial activity against Aspergillus fumigatus isolate 38 by CLSI M38-A2 broth microdilution method; outline: as §2
Aspergillus fumigatus [9] = experiment: Antimicrobial activity against Aspergillus fumigatus isolate 4 by CLSI M38-A2 broth microdilution method; outline: as §2
Aspergillus fumigatus [10] = experiment: Antimicrobial activity against Aspergillus fumigatus isolate 34 after 24 hrs by Etest; conditions: isolate 34, 24 h
Outline: (§3)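 Posaconazole Etest strips on RPMI 1640 agar with 2% glucose, pH 7.0, run per the strip maker's instructions. Incubated at 35°C. MIC read at 24 h and at 48 h, matching the time in each line.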

Aspergillus fumigatus [11] = experiment: Antimicrobial activity against Aspergillus fumigatus isolate 1 after 24 hrs by Etest; conditions: isolate 1, 24 h
Outline: (§4)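 Posaconazole Etest strips placed on RPMI 1640 agar with 2% glucose, pH 7.0, and run per the strip maker's instructions. Incubation at 35°C, with the MIC read at 24 h and at 48 h.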

Aspergillus fumigatus [12] = experiment: Antimicrobial activity against Aspergillus fumigatus isolate 36 by oxygen consumption method
Outline: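 Conidial suspension in RPMI 1640 broth, tested at two posaconazole levels (0.25 and 2 μg/ml). Agitated for 12 h at 37°C in a biological oxygen monitor. MIC derived from continuous monitoring and quantification of the available oxygen.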

Aspergillus fumigatus [13] = experiment: Antimicrobial activity against Aspergillus fumigatus isolate 20 by CLSI M38-A2 broth microdilution method; outline: as §1
Aspergillus fumigatus [14] = experiment: Antimicrobial activity against Aspergillus fumigatus isolate 19 by CLSI M38-A2 broth microdilution method
Outline: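 Posaconazole broth microdilution follows CLSI M38-A2. The MIC is the lowest concentration with no visible growth at 48 h. Candida parapsilosis ATCC 22019 and Candida krusei ATCC 6258 were included as QC strains in every run.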

Aspergillus fumigatus [15] = experiment: Antimicrobial activity against Aspergillus fumigatus isolate 34 after 48 hrs by Etest; conditions: isolate 34, 48 h; outline: as §3
Aspergillus fumigatus [16] = experiment: Antimicrobial activity against Aspergillus fumigatus isolate 43 after 48 hrs by Etest; conditions: isolate 43, 48 h; outline: as §3
Aspergillus fumigatus [17] = experiment: Antimicrobial activity against Aspergillus fumigatus isolate 41 after 24 hrs by Etest; conditions: isolate 41, 24 h; outline: as §3
Aspergillus fumigatus [18] = experiment: Antimicrobial activity against Aspergillus fumigatus isolate 14 after 24 hrs by Etest; conditions: isolate 14, 24 h; outline: as §4

SMILES: CC[C@@H]([C@H](C)O)n1ncn(-c2ccc(N3CCN(c4ccc(OC[C@@H]5CO[C@@](Cn6cncn6)(c6ccc(F)cc6F)C5)cc4)CC3)cc2)c1=O [POSACONAZOLE]
- MIC (Aspergillus fumigatus [1]): 0.125 µg/mL (≈ 0.178 µM)
- MIC (Aspergillus fumigatus [2]): ≤ 0.25 µg/mL
- MIC (Aspergillus fumigatus [3]): 1 µg/mL (≈ 1.43 µM)
- MIC (Aspergillus fumigatus [4]): 0.125 µg/mL (≈ 0.178 µM)
- MIC (Aspergillus fumigatus [5]): ≤ 0.25 µg/mL
- MIC (Aspergillus fumigatus [6]): 0.125 µg/mL (≈ 0.178 µM)
- MIC (Aspergillus fumigatus [7]): 1 µg/mL (≈ 1.43 µM)
- MIC (Aspergillus fumigatus [8]): 0.125 µg/mL (≈ 0.178 µM)
- MIC (Aspergillus fumigatus [9]): 0.06 µg/mL (≈ 0.0856 µM)
- MIC (Aspergillus fumigatus [10]): ≤ 0.03 µg/mL
- MIC (Aspergillus fumigatus [11]): 8 µg/mL (≈ 11.4 µM)
- MIC (Aspergillus fumigatus [12]): ≤ 0.25 µg/mL
- MIC (Aspergillus fumigatus [13]): 0.125 µg/mL (≈ 0.178 µM)
- MIC (Aspergillus fumigatus [14]): 0.5 µg/mL (≈ 0.713 µM)
- MIC (Aspergillus fumigatus [15]): ≤ 0.03 µg/mL
- MIC (Aspergillus fumigatus [16]): 0.06 µg/mL (≈ 0.0856 µM)
- MIC (Aspergillus fumigatus [17]): ≤ 0.03 µg/mL
- MIC (Aspergillus fumigatus [18]): 0.25 µg/mL (≈ 0.357 µM)
